Source: ChEMBL document CHEMBL4689842, “EUbOPEN Chemogenomics Library wave 1” (2021)

Columns and labels:
[1] = test system: U2OS; test: Multiplex assay against U2OS; type: toxicity, cell-based; settings: human
Procedure, shortened: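 Four dyes were applied at seeding to live cells: Hoechst33342, BioTracker Green Microtubule Cytoskeleton Dye, MitoTracker Red and Annexin V Alexa Fluor 680. Imaging after compound addition used a CQ1 microscope at 37°C and 5% CO2. CellPathfinder machine-learning gating then sorted cells into Hoechst high-intensity objects or normal cells, normal cells into healthy, pyknosed or fragmented nuclei, and pyknosed cells into mitotic or apoptotic, with tubulin, mitochondrial-mass and membrane-permeability phenotypes given as per cents of healthy-nucleus cells.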

[2] = test system: U2OS; test: Incucyte cell viability with U2OS; type: toxicity, cell-based; settings: human, 10 µM, compound concentration 10 uM; further: filed as whole numbers so only -1 and 0 and 1 occur
[3] = 12 h, 1 µM, compound concentration 1 uM, replicate 1
[4] = 12 h, 1 µM, compound concentration 1 uM, replicate 2
[5] = 12 h, 10 µM, compound concentration 10 uM, replicate 1
[6] = 12 h, 10 µM, compound concentration 10 uM, replicate 2
[7] = 24 h, 1 µM, compound concentration 1 uM, replicate 1
[8] = 24 h, 1 µM, compound concentration 1 uM, replicate 2
[9] = 24 h, 10 µM, compound concentration 10 uM, replicate 1
[10] = 24 h, 10 µM, compound concentration 10 uM, replicate 2

Cc1cn(-c2cc(NC(=O)c3ccc4c(c3)CN(c3cncnc3)C[C@@H]4C)cc(C(F)(F)F)c2)cn1
Population Apoptotic (%) [1, 3]: 56%
Population Healthy Nuclei (%) [1, 3]: 81%
Population Hoechst High Intensity Objects (%) [1, 3]: 7%
Population Membrane Permeable-Phenotype (%) [1, 3]: 6%
Population Mitochondria Different-Phenotype (%) [1, 3]: 23%
Population Mitotic Cells (%) [1, 3]: 43%
Population Normal (%) [1, 3]: 92%
Population Pyknosed Nuclei (%) [1, 3]: 11%
Population Tubulin-Different-Phenotype (%) [1, 3]: 33%
Total Cell Count [1, 3]: 149
Population Apoptotic (%) [1, 4]: 0%
Population Fragmented Nuclei (%) [1, 4]: 7%
Population Healthy Nuclei (%) [1, 4]: 86%
Population Hoechst High Intensity Objects (%) [1, 4]: 16%
Population Membrane Permeable-Phenotype (%) [1, 4]: 11%
Population Mitochondria Different-Phenotype (%) [1, 4]: 30%
Population Mitotic Cells (%) [1, 4]: 100%
Population Normal (%) [1, 4]: 83%
Population Pyknosed Nuclei (%) [1, 4]: 6%
Population Tubulin-Different-Phenotype (%) [1, 4]: 19%
Total Cell Count [1, 4]: 116
Population Apoptotic (%) [1, 5]: 33%
Population Fragmented Nuclei (%) [1, 5]: 7%
Population Healthy Nuclei (%) [1, 5]: 84%
Population Hoechst High Intensity Objects (%) [1, 5]: 3%
Population Membrane Permeable-Phenotype (%) [1, 5]: 40%
Population Mitochondria Different-Phenotype (%) [1, 5]: 17%
Population Mitotic Cells (%) [1, 5]: 66%
Population Normal (%) [1, 5]: 96%
Population Pyknosed Nuclei (%) [1, 5]: 7%
Population Tubulin-Different-Phenotype (%) [1, 5]: 16%
Total Cell Count [1, 5]: 198
Population Apoptotic (%) [1, 6]: 66%
Population Fragmented Nuclei (%) [1, 6]: 10%
Population Healthy Nuclei (%) [1, 6]: 87%
Population Hoechst High Intensity Objects (%) [1, 6]: 15%
Population Membrane Permeable-Phenotype (%) [1, 6]: 24%
Population Mitochondria Different-Phenotype (%) [1, 6]: 26%
Population Mitotic Cells (%) [1, 6]: 33%
Population Normal (%) [1, 6]: 84%
Population Pyknosed Nuclei (%) [1, 6]: 3%
Population Tubulin-Different-Phenotype (%) [1, 6]: 17%
Total Cell Count [1, 6]: 118
Population Apoptotic (%) [1, 7]: 45%
Population Fragmented Nuclei (%) [1, 7]: 6%
Population Healthy Nuclei (%) [1, 7]: 83%
Population Hoechst High Intensity Objects (%) [1, 7]: 3%
Population Membrane Permeable-Phenotype (%) [1, 7]: 6%
Population Mitotic Cells (%) [1, 7]: 55%
Population Normal (%) [1, 7]: 96%
Population Pyknosed Nuclei (%) [1, 7]: 9%
Population Tubulin-Different-Phenotype (%) [1, 7]: 42%
Total Cell Count [1, 7]: 210
Population Apoptotic (%) [1, 8]: 42%
Population Fragmented Nuclei (%) [1, 8]: 9%
Population Healthy Nuclei (%) [1, 8]: 85%
Population Hoechst High Intensity Objects (%) [1, 8]: 6%
Population Membrane Permeable-Phenotype (%) [1, 8]: 12%
Population Mitochondria Different-Phenotype (%) [1, 8]: 26%
Population Mitotic Cells (%) [1, 8]: 57%
Population Normal (%) [1, 8]: 93%
Population Pyknosed Nuclei (%) [1, 8]: 5%
Population Tubulin-Different-Phenotype (%) [1, 8]: 34%
Total Cell Count [1, 8]: 143
Population Apoptotic (%) [1, 9]: 42%
Population Fragmented Nuclei (%) [1, 9]: 6%
Population Healthy Nuclei (%) [1, 9]: 85%
Population Hoechst High Intensity Objects (%) [1, 9]: 4%
Population Membrane Permeable-Phenotype (%) [1, 9]: 28%
Population Mitochondria Different-Phenotype (%) [1, 9]: 14%
Population Mitotic Cells (%) [1, 9]: 57%
Population Normal (%) [1, 9]: 95%
Population Pyknosed Nuclei (%) [1, 9]: 7%
Population Tubulin-Different-Phenotype (%) [1, 9]: 12%
Total Cell Count [1, 9]: 254
Population Apoptotic (%) [1, 10]: 22%
Population Fragmented Nuclei (%) [1, 10]: 8%
Population Healthy Nuclei (%) [1, 10]: 84%
Population Hoechst High Intensity Objects (%) [1, 10]: 6%
Population Membrane Permeable-Phenotype (%) [1, 10]: 20%
Population Mitochondria Different-Phenotype (%) [1, 10]: 22%
Population Mitotic Cells (%) [1, 10]: 77%
Population Normal (%) [1, 10]: 93%
Population Tubulin-Different-Phenotype (%) [1, 10]: 10%
Total Cell Count [1, 10]: 128
Growth Rate ([2]; 0 h, replicate number 1, timepoint 0 hours): 0
Growth Rate ([2]; 6 h, replicate number 1, timepoint 6 hours): 0
Growth Rate ([2]; 12 h, replicate number 1, timepoint 12 hours): 0
Growth Rate ([2]; 12 h, replicate number 2, timepoint 12 hours): 1
Growth Rate ([2]; 18 h, replicate number 1, timepoint 18 hours): 0
Growth Rate ([2]; 24 h, replicate number 1, timepoint 24 hours): 0
